A short description of data set [1]: Drug metabolism in beagle dog hepatocytes assessed as BMS-572273 metabolite level at 25 uM after 3 hrs by LC-MS/MS analysis. Type of data set: ADME, cell-based, Canis lupus familiaris, Hepatocyte. An outline of the steps:
(§1)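 Mouse, rat, dog, monkey and human hepatocytes (trypan blue viability checked) at 1.0×10^6 cells/ml in Krebs-Henseleit buffer were incubated with 25 µM compound, in duplicate. Conditions were 37°C, 95/5 O2/CO2, orbital shaking, 3 h. 7-Ethoxycoumarin and 7-hydroxycoumarin (100 µM) served as positive controls, with a cell-free negative control. Reactions were quenched with ice-cold acetonitrile, then sonicated and centrifuged; supernatants were analysed by LC/MS/MS.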

A short description of data set [2]: Drug metabolism in cynomolgus monkey liver microsomes at 100 uM after 1 hr in presence of NADPH. The format is ADME, Macaca fascicularis. An outline of the steps:
(§2)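 Mouse, rat, dog, monkey and human liver microsomes (1 mg/ml protein) were incubated with 100 µM compound in 100 mM phosphate buffer. Reactions were started with 1 mM NADPH and run 1 h at 37°C in duplicate. Controls lacked protein or NADPH, plus a 7-ethoxycoumarin (100 µM) positive control. Metabolites were identified by LC/MS/MS.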

In data set [3] the test system is Liver microsome. The data set is described as follows: Drug metabolism in rat liver microsomes assessed as DPH-123554 metabolite level at 100 uM after 1 hr in presence of NADPH. The format is ADME. The method in brief:
(§3)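 Liver microsomes (1 mg/ml protein) in 100 mM phosphate buffer with 100 µM test compound. Reaction started by adding NADPH (1 mM), then run at 37°C for 1 h in a shaking water bath, in duplicate. Controls lacked microsomal protein or NADPH; 7-ethoxycoumarin (100 µM) was the positive control. Metabolites identified by LC/MS/MS.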

Data set [4] concerns Liver microsome. Briefly: Drug metabolism in rat liver microsomes assessed as BMS-572273 metabolite level at 100 uM after 1 hr in presence of NADPH. Type of data set: ADME. An outline of the steps: as §3
(Microsomes from liver hold many membrane-bound enzymes, among them those of drug oxidation.)

The subject of data set [5] is Liver microsome. Briefly: Drug metabolism in dog liver microsomes assessed as BMS-572273 metabolite level at 100 uM after 1 hr in presence of NADPH. The format is ADME, Canis lupus familiaris. An outline of the steps: as §2
Data set [6] relates to Liver microsome. Briefly: Drug metabolism in rat liver microsomes at 100 uM after 1 hr in presence of NADPH. The format is ADME. The method in brief:
as §3

The nature of data set [7]: Drug metabolism in human cryopreserved hepatocytes at 25 uM after 3 hrs by LC-MS/MS analysis. Type of data set: ADME, cell-based, Hepatocyte. An outline of the steps: (§4)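 Hepatocytes checked for viability by trypan blue exclusion, then diluted in Krebs-Henseleit buffer to 1.0 × 10^6 cells/ml. Incubated in duplicate with 25 µM compound at 37°C for 3 h on an orbital shaker (80 rpm) under 95/5 O2/CO2. Negative control had no cells. Stopped with ice-cold acetonitrile, sonicated, centrifuged; supernatant analysed by LC/MS/MS.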

Data set [8] relates to Liver microsome. The data set is described as follows: Detection of compound level in human liver microsomes treated with 100 uM of BMS-562086 after 1 hr by LC-MS/MS analysis.
A short description of data set [9]: Detection of compound level in cynomolgus monkey liver microsomes treated with 100 uM of BMS-562086 after 1 hr by LC-MS/MS analysis.
Data set [10] can be described thus: Drug metabolism in beagle dog hepatocytes at 25 uM after 3 hrs by LC-MS/MS analysis. The format is ADME, cell-based, Canis lupus familiaris, Hepatocyte. The method in brief:
as §1

Data set [11] is described as follows: Drug metabolism in human cryopreserved hepatocytes assessed as BMS-572273 metabolite level at 25 uM after 3 hrs by LC-MS/MS analysis. Type of data set: ADME, cell-based, Hepatocyte. An outline of the steps: as §4
Data set [12] in a line: Drug metabolism in human cryopreserved hepatocytes assessed as DPH-123554 metabolite level at 25 uM after 3 hrs by LC-MS/MS analysis. The format is ADME, cell-based, Hepatocyte. The method in brief: as §4
A short description of data set [13]: Drug metabolism in rat hepatocytes assessed as BMS-572273 metabolite level at 25 uM after 3 hrs by LC-MS/MS analysis. The format is ADME, cell-based, Hepatocyte. An outline of the steps: as §4
Data set [14] in a line: Drug metabolism in mouse liver microsomes assessed as DPH-123554 metabolite level at 100 uM after 1 hr in presence of NADPH. Type of data set: ADME. An outline of the steps:
as §3

The nature of data set [15]: Drug metabolism in beagle dog hepatocytes assessed as DPH-124921 metabolite level at 25 uM after 3 hrs by LC-MS/MS analysis. The format is ADME, cell-based, Canis lupus familiaris, Hepatocyte. The method in brief: as §1
In a further data set the test system is Hepatocyte. Briefly: Detection of compound level in rat hepatocytes treated with 25 uM of BMS-562086 after 3 hrs by LC-MS/MS analysis. Type of data set: ADME, cell-based. The method in brief: as §1
Data set [16] can be described thus: Drug metabolism in bile duct-cannulated Sprague-Dawley rat bile assessed as BMS-572273 metabolite level at 30 mg/kg, po after 12 hrs by LC-MS/MS analysis. The format is ADME, organism-based. The arrangement: dose 30 mg/kg, route oral. The following applies: in vivo. The method in brief:
(§5)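 Male bile-duct-cannulated Sprague-Dawley rats (n=3), fasted overnight, received 30 mg/kg by gavage in 0.5% methylcellulose. Urine and bile were collected 0-12 h and pooled by equal percentage weight across animals, then centrifuged. Supernatants were profiled by LC/MS/MS. Bile was also treated with β-glucuronidase in pH 4.8 acetate buffer, 37°C, 16 h.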

Data set [17] in a line: Drug metabolism in bile duct-cannulated Sprague-Dawley rat urine assessed as DPH-123554 metabolite level at 30 mg/kg, po after 12 hrs by LC-MS/MS analysis. The format is ADME, organism-based. The arrangement: dose 30 mg/kg, route oral. The settings on record: in vivo. An outline of the steps: as §5
Data set [18] in a line: Cmax in beagle dog at 5 mg/kg, po. The arrangement: dose 5 mg/kg, route oral. The format is ADME, organism-based, Canis lupus familiaris. The following applies: in vivo. The method in brief:
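Male beagle dogs (n=3, 10.1-12.7 kg) in a one-way IV/PO crossover with one-week washout, fasted ~15 h pre-dose and 4 h post-dose. Dosing was 1 mg/kg IV bolus into the saphenous vein in DMA:propylene glycol:water (1:7:2), or 5 mg/kg gavage in 0.5% methylcellulose. Blood was sampled 0-96 h. Plasma was assayed by LC/MS/MS (LLOQ 1.00 ng/ml) with noncompartmental analysis; Cmax was observed directly.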

Data set [19] in a line: Tmax in chimpanzee at 1 mg/kg, po. Type of data set: ADME, organism-based, Pan troglodytes. The arrangement: dose 1 mg/kg, route oral. The settings on record: in vivo. The method in brief:
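Two male chimpanzees (58 and 72 kg), fasted overnight, dosed orally at 1 mg/kg as a suspension in 0.5% aqueous methylcellulose/Tang orange juice with 1% Tween 80 (1:1). Plasma sampled 0-96 h, parent measured by validated LC/MS/MS. Tmax taken from observed data by noncompartmental analysis; reported as median (min, max).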

Data set [20] deals with Liver microsome. The data set is described as follows: Drug metabolism in human liver microsomes assessed as DPH-123554 metabolite formation at 100 uM after 1 hr in presence of NADPH and ketoconazole. The format is ADME.
Data set [21] can be described thus: Drug metabolism in human cryopreserved hepatocytes assessed as decrease of compound level at 25 uM after 3 hrs by HPLC analysis. The format is ADME, cell-based, Hepatocyte. The settings on record: read-out: Drug metabolism.
Data set [22] can be described thus: Drug metabolism in mouse hepatocytes assessed as decrease of compound level at 25 uM after 3 hrs by HPLC analysis. The format is ADME, cell-based, Hepatocyte. The following applies: read-out: Drug metabolism.
The nature of data set [23]: Drug metabolism in beagle dog hepatocytes assessed as […] at 25 uM after 3 hrs by HPLC analysis. Type of data set: ADME, cell-based, Canis lupus familiaris, Hepatocyte.
A short description of data set [24]: Drug metabolism in mouse hepatocytes assessed as at 25 uM after 3 hrs by HPLC analysis.
Data set [25] concerns Liver microsome. Briefly: Drug metabolism in human liver microsomes assessed as BMS-572273 metabolite formation at 100 uM after 1 hr in presence of NADPH and ketoconazole. The format is ADME.
Data set [26] can be described thus: Drug metabolism in cynomolgus monkey cryopreserved hepatocytes assessed as […] at 25 uM after 3 hrs by HPLC analysis. The format is ADME, cell-based, Macaca fascicularis, Hepatocyte.

With `COc1ccc(-c2c(C)nn3c(N)nc(C)nc23)c(C)n1`, the Drug metabolism entry (in data set [1]; in data set [2]; with Liver microsome [3]; with Liver microsome [4]; with Liver microsome [5]; in the data set with Liver microsome [6]) was “metabolite_detected” each time. Moreover, the Drug metabolism result (in [7]; in the data set on Liver microsome [8]; in data set [9]; in [10]; in [11]; in data set [12]) was “metabolite_detected” in each case. For the same compound, the Drug metabolism entry (in data set [13]; in data set [14]; in data set [15]; in the data set with Hepatocyte) was “metabolite_detected” in each case.
As to `COc1ccc(-c2c(C)nn3c(O)nc(C)nc23)c(C)n1`, the Drug metabolism entry (in data set [1]; in data set [2]; with Liver microsome [3]; with Liver microsome [4]; with Liver microsome [5]; in the data set with Liver microsome [6]) was “metabolite_detected” in each case. In addition, the Drug metabolism result (in data set [16]; in data set [7]; with Liver microsome [8]; in data set [9]; in [10]; in [11]) was “metabolite_detected” throughout. Besides, the Drug metabolism result (in data set [12]; in [13]; in data set [14]; in [15]; in the data set on Hepatocyte) was “metabolite_detected” each time.
With `CC[C@@H](C)Nc1nc(C)nc2c(-c3ccc(O)nc3C)c(C)nn12`, the Drug metabolism result (in data set [1]; in [2]; in the data set with Liver microsome [3]; with Liver microsome [4]; in the data set with Liver microsome [5]; with Liver microsome [6]) was “metabolite_detected” throughout. For the same compound, the Drug metabolism result (in [7]; in the data set with Liver microsome [8]; in [9]; in [10]; in [11]; in data set [12]) was “metabolite_detected” in each case. Besides, the Drug metabolism entry (in data set [17]; in data set [13]; in data set [14]; in data set [15]; with Hepatocyte) was “metabolite_detected” in each case.
By Cmax is commonly meant the maximum level reached in the sampled fluid or tissue. Broadly, the Tmax is the time at which the peak concentration occurs. For `CC[C@@H](C)Nc1nc(C)nc2c(-c3ccc(OC)nc3C)c(C)nn12` [PEXACERFONT], the Drug metabolism entry is listed as “metabolite_detected” in [1]; “metabolite_detected” in data set [2]; “metabolite_detected” with Liver microsome [3]; “metabolite_not_detected” with Liver microsome [20]; “metabolite_detected” with Liver microsome [4]; “metabolite_detected” in the data set with Liver microsome [5]. Moreover, the Drug metabolism entry (in the data set with Liver microsome [6]; in data set [7]; in data set [23]; with Liver microsome [8]; in data set [9]; in [10]) was “metabolite_detected” throughout. Moreover, the Drug metabolism entry in data set [11] was “metabolite_detected”; in data set [12], “metabolite_detected”; in data set [24], “metabolite_detected”; in [13] it was “metabolite_detected”; in the data set on Liver microsome [25], “metabolite_not_detected”; in data set [14] it was “metabolite_detected”. The Drug metabolism result (in data set [15]; with Hepatocyte; in [26]) was “metabolite_detected” in each case. The Cmax in data set [18] came to 1800 nM. For the same compound, in data set [19], the Tmax was 2 h. Moreover, the metabolised at 3 h, 25 µM in data set [21] worked out at 40%; in data set [22] it was 75%.

(Values after ChEMBL document CHEMBL3526146, “In vitro and in vivo metabolism and pharmacokinetics of BMS-562086, a potent and orally bioavailable corticotropin-releasing factor-1 receptor antagonist” (Drug Metab Dispos, 2012).)
